Assay [1] in a line: inhibitors of TNFa-induced NFkB p65 translocation, primary screen, imaging, HUVEC, MLSMR starter and 10KST1 sets (AID 438;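 active means inhibition above 20% together with a positive visual image hit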;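 further: compound added about 3h40 before a 20 min TNFalpha stimulation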;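 on inhibition: signal is the nuclear over cytoplasmic p65 intensity ratio per well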). The conditions noted are these: HUVEC TNFa-induced p65 nuclear translocation; cell count: measured here: nuclei count (cytotoxicity indicator), at 2.08 µM; inhibition: at 2 µM, stronger effect = higher value, 0% TNFa-plus-vehicle, 100% no-TNFa wells.
The nature of assay [2]: inhibitors of mutant huntingtin aggregation, primary screen, imaging, exon1htt(103Q)mCFP cells, high-content imaging (AID 483;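 active means visual image review flags a hit and inhibition of aggregation exceeds 20%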;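 further: compound exposure lasted 3 days before fixation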;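 on nuclei count: percent of the per-plate median nuclei count of sample wells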). The following applies: exon1htt(103Q)mCFP cell line, aggregate imaging, at 2 µM; inhibition of aggregation: stronger effect = higher value; nuclei count: measured here: cell count, toxicity.
A short description of assay [3]: inhibitors of E-selectin induction by TNFa, primary screen, imaging, HUVEC, immunofluorescence, MLSMR starter and 10KST1 sets (AID 487;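 active means visually confirmed hit in the image check and inhibition above 20%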;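 on inhibition: signal is fraction of cell area covered by stained E-selectin grains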;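 on nuclei count: 100% = median nuclei count of all wells on the same plate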). The following applies: HUVEC TNFalpha-induced E-selectin immunofluorescence imaging, at 2 µM; inhibition: stronger effect = higher value; nuclei count: measured here: cell number, toxicity.
Assay [4] concerns the target Voltage-gated potassium channel subunit beta-2 (Rattus norvegicus) (UniProt P62483). Put plainly: KvBeta enzyme negative modulators, primary screen, biochemical, NADPH fluorescence (AID 622;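 active means fluorescence slope higher than the sample average by over 3 SD, cut at about -0.22 in these data, passing the limit was not always enough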;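 further: slope of raw intensity against log time taken from 70 to 1610 s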). The conditions noted are these: recombinant KvBeta, 4-cyanobenzaldehyde reduction, at 10 µM, stronger effect = higher value.
For assay [5] the target is unchanged. Put plainly: KvBeta positive modulators, primary screen, biochemical, NADPH fluorescence (AID 623;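 active means NADPH fluorescence slope more negative than the mean of all samples by about 3 SD, 99.7% confidence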;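 further: fluorescence intensity change per second fitted from 20 to 320 s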). The conditions noted are these: Recombinant KvBeta, NADPH fluorescence decrease slope, 10 min; at 10 µM; stronger effect = lower value.
For assay [6], the target named is Muscarinic acetylcholine receptor M4 (Homo sapiens) (UniProt P08173). The assay can be described thus: compounds altering M4/GIRK thallium flux, either direction, primary screen, M4 allosteric agonist project, cell-based, HEK293 M4/GIRK, BTC-AM (AID 625;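 active means fluorescence slope after compound addition differing from the mean of all tested samples at 99.7% confidence, mostly higher but some lower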;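 further: thallium influx through GIRK channels coupled to M4 in HEK293 cells with BTC-AM dye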). The conditions noted are these: at 10 µM, actives lie on both sides. In a few lines:
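Material: M4/GIRK1/GIRK2 stable HEK293 cell line. Medium: pH 7.3 thallium assay buffer. Dosing: single compound concentration, 10 µM final. Schedule: 1 h dye loading, 2 min kinetic read. Measured by: kinetic fluorescence with BTC-AM dye. Read-out: post-addition slope, 15–24 s, of baseline-normalized fluorescence. Benchmarks: carbachol and DMSO controls.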

A short description of assay [7]: inhibitors of Sendai virus-induced IRF3 signaling, primary screen, TLR/RLR signaling modifier project, cell-based, Sendai virus stimulus, luciferase, 10K MLSCN set (AID 602276;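 active means inhibition at or above 50% at 10 µM; inactive means inhibition below 50%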;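 further: firefly luciferase from ISG56 promoter only with Renilla not read in this screen; 0% = Sendai virus plus DMSO and 100% = medium plus DMSO without virus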). The following applies: HEK293 RL24 IRF3 luciferase reporter, at 10 µM, stronger effect = higher value. In general terms: In a reporter assay the amount or activity of a reporter protein is the signal.

Assay [8] is described as follows: inhibitors of poly I:C-induced TLR3 signaling, primary screen, cell-based, poly I:C stimulus, luciferase, 10K MLSCN set (AID 602277). The conditions noted are these: HEK293-TLR3 RL24 IRF3 luciferase reporter, at 10 µM, stronger effect = higher value.

The source made the active and inactive calls.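 How the source made its calls, unless noted: active means inhibition of the reporter signal at or above 50%; inactive means inhibition below 50%.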

Sequence of Muscarinic acetylcholine receptor M4 (Homo sapiens) (P08173 whole entry, looked up): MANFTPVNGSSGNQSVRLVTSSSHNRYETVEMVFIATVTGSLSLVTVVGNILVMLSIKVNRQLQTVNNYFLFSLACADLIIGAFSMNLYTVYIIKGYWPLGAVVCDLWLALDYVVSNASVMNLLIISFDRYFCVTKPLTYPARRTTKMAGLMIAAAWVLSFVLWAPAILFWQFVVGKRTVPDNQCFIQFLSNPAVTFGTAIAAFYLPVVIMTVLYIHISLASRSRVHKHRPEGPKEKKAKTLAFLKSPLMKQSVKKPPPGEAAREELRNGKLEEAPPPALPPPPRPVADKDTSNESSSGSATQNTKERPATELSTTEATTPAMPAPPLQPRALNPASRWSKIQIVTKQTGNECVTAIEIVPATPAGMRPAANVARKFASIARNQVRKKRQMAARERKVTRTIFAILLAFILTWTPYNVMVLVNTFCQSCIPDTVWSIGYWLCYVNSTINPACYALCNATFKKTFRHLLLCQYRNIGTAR
Sequence of Voltage-gated potassium channel subunit beta-2 (Rattus norvegicus) (P62483 whole entry, looked up): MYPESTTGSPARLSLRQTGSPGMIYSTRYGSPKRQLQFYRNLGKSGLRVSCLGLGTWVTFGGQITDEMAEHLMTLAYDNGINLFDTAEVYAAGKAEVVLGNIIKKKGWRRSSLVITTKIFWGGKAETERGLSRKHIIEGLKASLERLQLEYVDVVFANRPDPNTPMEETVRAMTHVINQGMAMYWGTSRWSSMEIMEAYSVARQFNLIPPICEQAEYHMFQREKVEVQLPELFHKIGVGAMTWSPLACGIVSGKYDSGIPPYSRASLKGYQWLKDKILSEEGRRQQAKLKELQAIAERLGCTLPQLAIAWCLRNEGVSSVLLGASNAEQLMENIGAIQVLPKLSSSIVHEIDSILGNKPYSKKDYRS

Take `NC1=NC(c2ccc(Cl)cc2)n2c(nc3ccccc32)N1` (centres undefined): the cell count in assay [1] came to 780. The inhibition (usually the change of the read-out against control, counted positive when it falls) in assay [1] is 3.5% (inactive); in assay [3], -15.2% (inactive); in assay [7] it was 16.5% (inactive); in assay [8] it was 18.6% (inactive). Further, in assay [2], the inhibition of aggregation is -8.4% (inactive). Also, the nuclei count in assay [2] stood at 125%; in assay [3], 113%. Also, the fluorescence slope in assay [4] is -0.584 (inactive); in assay [6] it was 0.00539 (inactive). In assay [5], the NADPH fluorescence slope is 1.3e-05 (inactive).

As to `CC(=O)N1c2c(cc(Br)cc2S(=O)(=O)N2CCN(c3ccccn3)CC2)CC1C` (centres undefined), the cell count in assay [1] stood at 365. For the same molecule, the inhibition in assay [1] is -15.4% (inactive); in assay [3], -49.9% (inactive); in assay [7] it was 15.6% (inactive); in assay [8], 6.87% (inactive). In assay [2], the inhibition of aggregation is 21.2% (inactive). The results for the nuclei count in assay [2] and in assay [3] were 93.1% and 128%, respectively. The results for the fluorescence slope in assay [4] and in assay [6] were -0.523 (inactive) and 0.00651 (inactive), respectively. Further, the NADPH fluorescence slope in assay [5] is -0.000101 (inactive).

Turning to `[O-][n+]1c2c(nn1-c1ccccc1Cl)-c1nonc1CC2`, the cell count in assay [1] is 593. The inhibition in assay [1] was -26.9% (inactive); in assay [3] it was -1.8% (inactive); in assay [7] it was 12% (inactive); in assay [8], 5.67% (inactive). In assay [2], the inhibition of aggregation is -16.7% (inactive). In addition, the nuclei count in assay [2] amounted to 112%; in assay [3], 95%. For the same molecule, the fluorescence slope is -0.351 (inactive) in assay [4] and 0.00719 (inactive) in assay [6]. In addition, the NADPH fluorescence slope in assay [5] is -7.7e-05 (inactive).

In the case of `CC(=O)c1cc(C#N)c(SCC(=O)OC(C)C)nc1C`, the cell count in assay [1] came to 464. Further, the inhibition in assay [1] was -5.3% (inactive); in assay [3] it was -22.4% (inactive); in assay [7] it was 9.07% (inactive); in assay [8] it was -11% (inactive). Besides, the inhibition of aggregation in assay [2] was -14.7% (inactive). Besides, the values for the nuclei count in assay [2] and in assay [3] were 118% and 121%, respectively. Further, the fluorescence slope in assay [4] was -0.26 (inactive); in assay [6], 0.00594 (inactive). Also, the NADPH fluorescence slope in assay [5] is -2.7e-05 (inactive).

For the molecule `COc1ccc(CC(=O)Nc2ccc(-c3nnc(-c4ccc(C)cc4)o3)cc2)cc1`, the cell count in assay [1] is 411. The inhibition in assay [1] was 0.5% (inactive); in assay [3], -101% (inactive); in assay [7] it was 8.75% (inactive); in assay [8] it was 18.4% (inactive). Moreover, the inhibition of aggregation in assay [2] was -17.7% (inactive). Besides, the figures for the nuclei count in assay [2] and in assay [3] were 102% and 109%, respectively. Further, the figures for the fluorescence slope in assay [4] and in assay [6] were -0.454 (inactive) and 0.0071 (inactive), respectively. In addition, the NADPH fluorescence slope in assay [5] was -9.3e-06 (inactive).

Take `COc1ccc(C(NC(=O)c2ccco2)c2ccc(OC)c(OC)c2)cc1` (centres undefined): in assay [1], the cell count was 373. For the same molecule, the inhibition in assay [1] is 27.4% (active); in assay [3], -24.8% (inactive); in assay [7] it was 6.11% (inactive); in assay [8] it was 18.1% (inactive). In addition, in assay [2], the inhibition of aggregation is -4.2% (inactive). Moreover, the nuclei count came out at 104% in assay [2] and 114% in assay [3]. Also, the values for the fluorescence slope in assay [4] and in assay [6] were -0.326 (inactive) and 0.00496 (inactive), respectively. For the same molecule, the NADPH fluorescence slope in assay [5] is -6.7e-05 (inactive).

As for `CCN(C#N)c1nc(NC(C)C)nc(NC(C)C)n1`, in assay [1], the cell count was determined as 354. For the same molecule, the inhibition in assay [1] was 3.3% (inactive); in assay [3] it was -0.6% (inactive); in assay [7], 0.243% (inactive); in assay [8], 9.55% (inactive). The inhibition of aggregation in assay [2] was 14.7% (inactive). Moreover, the nuclei count came out at 100% in assay [2] and 82.6% in assay [3]. Also, the fluorescence slope is -0.316 (inactive) in assay [4] and 0.00491 (inactive) in assay [6]. Moreover, in assay [5], the NADPH fluorescence slope is -5.2e-05 (inactive).

With `CCOc1cc(N2CCOCC2)c(OCC)cc1NC(=O)CSc1cccc[n+]1[O-]`, in assay [1], the cell count stood at 506. The inhibition in assay [1] was 10.6% (inactive); in assay [3], -56.8% (inactive); in assay [7], 15.1% (inactive); in assay [8], 18.2% (inactive). Besides, in assay [2], the inhibition of aggregation was 2.4% (inactive). Moreover, the results for the nuclei count in assay [2] and in assay [3] were 109% and 115%, respectively. Besides, the fluorescence slope in assay [4] was -0.506 (inactive); in assay [6] it was 0.00543 (inactive). In addition, the NADPH fluorescence slope in assay [5] was -0.000267 (inactive).

Turning to `Cc1nn(-c2ccccc2)c2c1C(c1c(C)[nH]c(C#N)c1C)C(C#N)=C(N)O2` (centres undefined), the cell count in assay [1] stood at 565. Also, the inhibition in assay [1] is -13.4% (inactive); in assay [3], 15.4% (inactive); in assay [7] it was 8.98% (inactive); in assay [8] it was 13% (inactive). The inhibition of aggregation in assay [2] was 9.2% (inactive). For the same molecule, the figures for the nuclei count in assay [2] and in assay [3] were 86% and 101%, respectively. Also, the fluorescence slope in assay [4] is -0.391 (inactive); in assay [6] it was 0.00623 (inactive). In addition, the NADPH fluorescence slope in assay [5] was 8.5e-05 (inactive).

For the molecule `Cc1cc(C)n2nc(S(=O)(=O)N(C)Cc3ccccc3)nc2n1`, the cell count in assay [1] worked out at 560. Further, the inhibition is -10.1% (inactive) in assay [1], -35.3% (inactive) in assay [3], -4.55% (inactive) in assay [7] and 8.01% (inactive) in assay [8]. Moreover, in assay [2], the inhibition of aggregation was -1.6% (inactive). Moreover, the nuclei count in assay [2] is 110%; in assay [3], 116%. The fluorescence slope in assay [4] is -0.313 (inactive); in assay [6], 0.00664 (inactive). The NADPH fluorescence slope in assay [5] was -3.3e-05 (inactive).

For the molecule `COc1ccc(NCc2nnc(SCC(=O)Nc3cc(C)cc(C)c3)o2)cc1`, in assay [1], the cell count was determined as 396. In addition, the inhibition was -1.1% (inactive) in assay [1], 36.7% (inactive) in assay [3], 11% (inactive) in assay [7] and 22.6% (inactive) in assay [8]. The inhibition of aggregation in assay [2] was 8.7% (inactive). Moreover, the nuclei count was found to be 101% in assay [2] and 79.5% in assay [3]. Besides, the fluorescence slope in assay [4] was -0.4 (inactive); in assay [6] it was 0.00688 (inactive). In addition, the NADPH fluorescence slope in assay [5] was -0.000139 (inactive).

For the molecule `Cc1ccc(S(=O)(=O)N2CCOCC2)cc1C(=O)Nc1ccccn1`, the cell count in assay [1] was 542. Moreover, the inhibition in assay [1] is -49% (inactive); in assay [3] it was -75.1% (inactive); in assay [7], 7.52% (inactive); in assay [8], 12% (inactive). The inhibition of aggregation in assay [2] is -23.1% (inactive). Moreover, the values for the nuclei count in assay [2] and in assay [3] were 106% and 111%, respectively. Besides, the fluorescence slope in assay [4] is -0.346 (inactive); in assay [6], 0.00587 (inactive). In addition, the NADPH fluorescence slope in assay [5] was -3.9e-05 (inactive).

As to `COc1cc(NC(=O)c2ccco2)c(OC)cc1NC(=O)CCC(=O)Nc1cc(C)cc(C)c1`, the cell count in assay [1] came to 534. The inhibition in assay [1] was -0.3% (inactive); in assay [3] it was 26.4% (inactive); in assay [7] it was 16% (inactive); in assay [8], 27.3% (inactive). In assay [2], the inhibition of aggregation is 18.3% (inactive). The nuclei count in assay [2] worked out at 72.2%; in assay [3], 68.3%. Besides, the fluorescence slope was -0.279 (inactive) in assay [4] and 0.00626 (inactive) in assay [6]. Moreover, the NADPH fluorescence slope in assay [5] was 6.9e-06 (inactive).

Turning to `O=C1CC(Cc2ccccc2)C(=O)N1CCc1ccc2c(c1)OCO2` (centres undefined), in assay [1], the cell count amounted to 480. For the same molecule, the inhibition is 3.5% (inactive) in assay [1], -145% (inactive) in assay [3], -0.603% (inactive) in assay [7] and 9.62% (inactive) in assay [8]. The inhibition of aggregation in assay [2] was -0.2% (inactive). Besides, the nuclei count stood at 110% in assay [2] and 127% in assay [3]. The fluorescence slope is -0.579 (inactive) in assay [4] and 0.00603 (inactive) in assay [6]. For the same molecule, the NADPH fluorescence slope in assay [5] is -1.8e-05 (inactive).

The record behind these values is PubChem BioAssay.
